Compound activity deposited in PubChem BioAssay by several laboratories.
ABCB1 block: inhibitors of human ABCB1 transporter, ABCG2 counter-screen. P08183. CCRF-Adr cells, JC-1 efflux, flow cytometry. inhibition, % at 6.6 µM. 0.067% of 190,000 active. AID 1326; in the data active = inhibition above about 40%;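 also: 0% = vehicle and 100% = reference inhibitor; higher value means more JC-1 retained so stronger ABCB1 efflux block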
PKD1 kinase inh: PKD1 (human) kinase inhibition; Q15139; PKD1 kinase fluorescence polarization assay; inhibition, % (test concentration not listed); 0.056% of 200,000 active
Avidin fluor: avidin bead compound fluorescence profile; Avidin beads, compound fluorescence 488/530 nm, flow cytometry; stronger effect = higher value; fluorescence (KMESF) at 10 µM; 0.38% of 220,000 active; AID 1775; in the data active = fluorescence above about 47
ABCG2 inh: blocks JC-1 efflux by human ABCG2 transporter; AID 1325; inhibition, % at 6.6 µM; IgMXP3 cells, flow cytometry; 0.1% of 190,000 active; Q9UNQ0;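 active = inhibition above 80%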;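 also: 0% = DMSO and 100% = nicardipine control wells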
Target sequence (Q9UNQ0 whole entry, looked up): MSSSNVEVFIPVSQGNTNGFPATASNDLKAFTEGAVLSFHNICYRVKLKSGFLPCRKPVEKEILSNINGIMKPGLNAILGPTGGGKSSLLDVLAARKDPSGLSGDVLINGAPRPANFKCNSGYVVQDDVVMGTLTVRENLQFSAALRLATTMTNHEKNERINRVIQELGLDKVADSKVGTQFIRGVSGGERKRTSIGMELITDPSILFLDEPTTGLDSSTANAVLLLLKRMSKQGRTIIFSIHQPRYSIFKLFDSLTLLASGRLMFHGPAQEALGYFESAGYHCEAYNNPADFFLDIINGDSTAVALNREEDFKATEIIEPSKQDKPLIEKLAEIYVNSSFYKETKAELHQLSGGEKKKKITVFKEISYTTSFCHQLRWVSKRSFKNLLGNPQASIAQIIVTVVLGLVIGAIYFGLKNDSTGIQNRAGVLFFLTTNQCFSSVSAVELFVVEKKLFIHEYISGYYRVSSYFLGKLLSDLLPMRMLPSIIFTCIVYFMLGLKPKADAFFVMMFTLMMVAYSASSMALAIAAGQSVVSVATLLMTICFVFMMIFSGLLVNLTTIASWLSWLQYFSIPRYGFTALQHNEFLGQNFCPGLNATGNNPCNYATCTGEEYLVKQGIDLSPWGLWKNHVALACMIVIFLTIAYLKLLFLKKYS
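Test system: IgMXP3 cells (ABCG2) mixed with DDAO far-red-labelled CCRF-Adr cells (ABCB1). Reagent: JC-1 transporter substrate. Compound dosing: single test compound dose, 6.6 µM final. Times: 10 min compound exposure, 25 °C. Detection: flow cytometry of retained JC-1 fluorescence. Read-out basis: efflux inhibition in percent versus controls. Controls: nicardipine and DMSO wells.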
Lmaj promast: inhibitors of Leishmania major promastigote growth. AID 1063. 9% of 200,000 active. Leishmania major promastigotes, resazurin fluorescence viability. inhibition, % at 10 µM;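 also: promastigotes grown with compound for 44 hours at 28 °C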
GSH fluor: compound fluoresces at 488/530 nm on GSH beads; GSH beads flow cytometry, compound fluorescence 488/530 nm; stronger effect = higher value; fluorescence (KMESF) at 10 µM; 0.25% of 190,000 active; AID 1776; in the data active = fluorescence above about 89;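 also: glutathione beads carrying GST-tagged Bcl family fusion proteins plus one bare bead set; values are compound well signal with DMSO vehicle wells as background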
Numbers without * were called inactive; · = not tested or not shown. Many of the other results were omitted from the sample, so hits are more common in it than they were. Rule as the data show it, unless noted: active = inhibition above about 50%; inactive = the rest.

SMILES	ABCB1 block	PKD1 kinase inh	Avidin fluor	ABCG2 inh	Lmaj promast	GSH fluor
COc1ccc(Cn2c(=S)[nH]c3ccsc3c2=O)cc1	-1.3	-9.2	13	-4.7	27.8	6
BrC(=C\c1ccccc1)/C=N/n1cnnc1	-0.2	0.3	18	8.6	100.4*	14
Cc1ccc(S(=O)(=O)NCCCCCC(=O)Nc2c(C)n(C)n(-c3ccccc3)c2=O)cc1	1.8	-9.0	12	31.1	4.6	11
COc1ccc(C2C3=C(CC(C)(C)CC3=O)Nc3cc4c(cc32)OCO4)cc1 (centres undefined)	0.9	-6.0	16	16.3	98.9*	28
CCc1ccc2nc(N=C(N)N)nc(C)c2c1	0.1	-2.0	9	0.4	96.2*	16
O=C(NCCc1ccccn1)C1CCN(S(=O)(=O)c2ccc3ccccc3c2)CC1	0.4	-2.9	20	0.6	22.6	12
O=C1NN=C(c2ccc(Cl)cc2)CC1c1cccc(Br)c1 (centres undefined)	-0.1	-4.6	10	-0.6	9.4	25
CCOC(=O)c1ccc(N2C(=O)c3n[nH]c(C)c3C2c2ccco2)cc1 (centres undefined)	0.4	-4.8	6	1.7	12.4	41
CCOc1ccccc1NC(=O)Nc1ccc(Br)cc1C	0.6	0.3	16	11.5	0.7	11
S=C(NCCc1ccccc1)N1CCc2ccccc2C1	-1.6	-3.9	8	-5.7	77.8*	7
O=C(N/N=C/c1ccccc1Br)C1CC1	1.3	-2.0	10	8.2	-6.4	14
Cc1ccc(C(=O)OCC(=O)Nc2cc(S(=O)(=O)N3CCOCC3)ccc2C)cc1	1.0	-6.7	11	7.9	0.4	12
COc1ccc(S(=O)(=O)N2CC(O)CC2C(=O)OCc2nc3sc(C)c(C)c3c(=O)[nH]2)cc1 (centres undefined)	-0.8	-2.9	5	-1.8	-6.8	12
COc1ccc(CCNc2nc(N3CCCCC3)nc(N3CCCCC3)n2)cc1OC	3.1	2.9	8	5.2	95.1*	21
Cc1ccc(S(=O)(=O)C2(C(=O)N3CCN(c4cc(C)ccc4C)CC3)CC2)cc1	0.8	-7.1	14	1.3	72.5*	16
COc1cc(CNCc2ccccc2)cc(Cl)c1OC	2.1	-2.5	13	7.0	65.6*	15
COc1cc(C2C(C#N)=C(N)Oc3c2ccc2ccccc32)ccc1OCC(=O)Nc1ccc(C)cc1 (centres undefined)	0.3	-5.0	11	0.3	69.1*	12
COc1ccc(NC(=O)C(c2cc3c(cc2[N+](=O)[O-])OCO3)N(C)Cc2ccccc2)cc1 (centres undefined)	3.2	-8.5	1	7.9	7.5	7
CC(C)CN(CC(C)C)C(=O)Nc1ccccc1F	-0.2	-2.5	8	0.0	1.7	15
CCc1ccc(C2=NN(CCC(=O)NC(C)c3ccc4c(c3)OCCO4)C(=O)CC2)cc1 (centres undefined)	0.3	-0.6	12	1.9	8.3	15
CCN(CC)CCCN(C(=O)c1cccs1)c1nc(-c2ccc(OC)cc2)cs1	1.6	-11.6	8	7.0	100.5*	4
CCC(C)(C)n1nnnc1C(c1cccc(C#N)c1)N1CCN(c2cccc(C)c2C)CC1 (centres undefined)	-1.3	21.0	18	-3.3	76.4*	20
COCC1CCCN(Cc2cn(-c3ccccc3)nc2-c2ccc3c(c2)OCO3)C1 (centres undefined)	1.3	-3.0	10	3.2	13.1	26
CCCCC1(Cc2cccc([N+](=O)[O-])c2)C(=O)N(c2ccccc2)N(c2ccccc2)C1=O	0.8	-1.2	37	2.2	57.5*	18
O=[N+]([O-])c1ccccc1/C=N/Nc1nc(N2CCCC2)nc(N2CCCC2)n1	3.5	-0.5	20	11.8	1.1	14
SMILES	ABCB1 block	PKD1 kinase inh	Avidin fluor	ABCG2 inh	Lmaj promast	GSH fluor
CC(C)Cn1c(-c2ccc(Br)o2)n[nH]c1=S	-0.7	-4.4	0	-1.6	-4.7	5
O=C(c1cccc(F)c1)N1CCN(C2CCCCC2)CC1	0.1	3.0	6	0.0	-2.9	269*
Cc1[nH]c2ccccc2c1SCCNC(=O)c1ccc(S(=O)(=O)N2CCCC2)cc1	0.7	-4.5	7	4.8	99.3*	18
COc1cccc(NC(=S)N(CCCN2CCOCC2)C(C)c2cc3ccccc3o2)c1 (centres undefined)	0.4	-5.4	11	-0.1	97.0*	11
Cc1cc(-n2cccn2)ccc1CN1CCN(C2CCCC2)C(CCO)C1 (centres undefined)	0.9	3.0	6	3.2	64.3*	13
Cc1ccc2ncccc2c1NC(=S)NC(=O)c1ccccc1	1.0	-4.5	13	2.6	-4.3	14
COc1ccc(/C=N/NC(=O)COc2ccc(Cl)cc2Cl)cc1Cn1nc(C)cc1C	0.4	-6.6	11	-0.7	-2.2	9
COCCN1C(=O)/C(=C/c2ccc(Oc3ccc([N+](=O)[O-])cn3)c(OC)c2)SC1=Nc1ccccc1	0.5	-2.9	6	1.1	100.3*	15
CCOC(=O)c1[nH]c(C)c(C(=O)Nc2ccc(C)c(F)c2)c1C	0.5	-13.2	11	5.8	-1.1	25
O=C(NCCOc1ccccc1)c1cc(C(=O)NCCOc2ccccc2)cc([N+](=O)[O-])c1	20.8	-6.8	4	29.9	97.7*	13
CCCc1c(CC)c(=N)c2ccccc2n1C	0.8	-5.8	8	0.1	52.5*	15
Cc1ccc(/C=C/C(=O)Nc2cc(S(N)(=O)=O)ccc2O)cc1	0.0	-4.8	10	0.0	22.8	11
O=C(C1CCN(C2CCN(CC3CC=CCC3)CC2)CC1)N1CCOCC1 (centres undefined)	-0.1	-0.8	10	-0.1	76.2*	9
CCOc1ccc(C2CC(c3cccc(Cl)c3)n3nc(N)nc3N2)cc1 (centres undefined)	-1.2	12.9	8	-1.7	67.0*	20
Cc1noc(C)c1CSc1nnc2scc(-c3ccc(Cl)cc3)n12	-0.6	0.7	11	8.6	28.6	32
CCOC(=O)C1CCCN(C(=O)c2cccc(NC(=O)C(CC)CC)c2)C1 (centres undefined)	0.2	3.9	20	1.4	-2.1	10
O=C(NC(=S)NNC(=O)c1cc2ccccc2cc1O)c1ccco1	-1.7	-5.7	11	-11.6	76.3*	10
O=C(CCN1Cc2ccccc2C1)c1ccc2c(c1)OCCO2	0.4	-15.8	8	0.8	83.2*	33
CN1C2=NCCN2C(=O)c2cc(Cl)ccc21	·	·	3	·	·	·
CC1Cc2ccccc2N1CC(=O)NC(=O)NCc1ccco1 (centres undefined)	0.4	-9.5	11	0.8	96.7*	25
CCOCCCNC(=S)N1CCN(Cc2ccc3c(c2)OCO3)CC1	0.4	-5.7	11	0.9	73.9*	14
CC1(C)CC(=O)C2=C(C1)OC(N)=C(C#N)C2c1cn(-c2ccccc2)nc1-c1ccccc1 (centres undefined)	0.1	-7.2	13	-4.0	89.8*	10
COc1ccccc1N(C)S(=O)(=O)c1ccc(C(=O)NC(C)c2ccccc2)cc1 (centres undefined)	·	·	8	·	·	·
